Test results: ChEMBL document CHEMBL1138229, “Novel cyano- and amidino-substituted derivatives of styryl-2-benzimidazoles and benzimidazo[1,2-a]quinolines. Synthesis, photochemical synthesis, DNA binding, and antitumor evaluation, part 3” (J Med Chem, 2007)
Values belong to the molecule of their own block, whether it stands above or below them. The source made the active and inactive calls. The rule behind the calls is not given here.

Legend:
SW-620 [1] = assay: Cell cycle arrest in human SW620 cells assessed as accumulation at G2/M phase after 48 hrs at 5 uM; type: functional
Summary of the method: (§1)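 Cells seeded at 2 × 10^5 per well and incubated overnight before compound at 5 × 10^-6 M. After 24, 48 or 72 h, attached and floating cells were pooled, PBS-washed and fixed in 70% ethanol. RNase A (0.1 µg/µl, 37 °C, 15 min), then propidium iodide 1 µg/mL; flow cytometry of 20 000 events. Results given as percent of cells per phase; significance at p < 0.05.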

SW-620 [2] = assay: Cell cycle arrest in human SW620 cells assessed as accumulation at S phase after 24 hrs at 5 uM; type: functional; summary of the method: as §1
Homo sapiens = species on record: Homo sapiens; assay: Inhibition of Topoisomerase 2-mediated pRYG DNA relaxation activity
Summary of the method: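 Supercoiled pRYG plasmid with 8 units purified topo II in assay buffer. Test compound or etoposide added as 2 µL of a 1 mM stock per 20 µL reaction. Incubation 37 °C for 30 min; stopped with SDS, then proteinase K (50 µg/mL, 37 °C, 15 min). Gel electrophoresis, post-stained with ethidium bromide 0.5 µg/mL, UV imaging of supercoiled-to-relaxed conversion.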

SW-620 [3] = assay: Cell cycle arrest in human SW620 cells assessed as accumulation at G1/G0 phase after 48 hrs at 5 uM; type: functional; summary of the method: as §1
SW-620 [4] = assay: Cell cycle arrest in human SW620 cells assessed as accumulation at S phase after 72 hrs at 5 uM; type: functional; summary of the method: as §1
SW-620 [5] = assay: Cell cycle arrest in human SW620 cells assessed as accumulation at G1/G0 phase after 72 hrs at 5 uM; type: functional; summary of the method: as §1
SW-620 [6] = assay: Cell cycle arrest in human SW620 cells assessed as accumulation at G2/M phase after 72 hrs at 5 uM; type: functional; summary of the method: as §1
DNA = assay: Binding affinity to calf thymus DNA by thermal melting temperature assay; type: nucleic-acid assay; settings: Bos taurus
Summary of the method: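 ct-DNA (as phosphate concentration) in sodium cacodylate buffer pH 7.0, I = 0.05 mol dm-3. Compound/polynucleotide ratio r = 0.3. Absorbance at 260 nm followed against temperature, ligand absorbance subtracted. Tm taken as transition midpoint by first derivative or tangent method. ΔTm = Tm(complex) − Tm(free DNA), averaged over at least two runs, error ±0.5 °C.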

SW-620 [7] = assay: Cell cycle arrest in human SW620 cells assessed as accumulation at G1/G0 phase after 24 hrs at 5 uM; type: functional; summary of the method: as §1
SW-620 [8] = assay: Cell cycle arrest in human SW620 cells assessed as accumulation at G2/M phase after 24 hrs at 5 uM; type: functional; summary of the method: as §1
SW-620 [9] = assay: Antitumor activity against human SW620 cells after 72 hrs by MTT assay; type: functional, cell-based; settings: SW-620, 72 h
Summary of the method: (§2)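 Cells from ATCC grown as monolayers in DMEM with 10% FBS, 2 mM L-glutamine, penicillin/streptomycin, 5% CO2, 37 °C. Seeded on day 0 at 1 × 10^4/mL (2 × 10^4/mL for MCF-7). Five 10-fold dilutions (10^-8 to 10^-4 mol/L) added, then 72 h exposure. MTT read at 570 nm; percent growth vs time-zero and untreated controls. IC50 by linear regression; quadruplicates, three experiments.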

SW-620 [10] = assay: Cell cycle arrest in human SW620 cells assessed as accumulation at Sub G1 phase after 24 hrs at 5 uM; type: functional; summary of the method: as §1
SW-620 [11] = assay: Cell cycle arrest in human SW620 cells assessed as accumulation at Sub G1 phase after 72 hrs at 5 uM; type: functional; summary of the method: as §1
SW-620 [12] = assay: Cell cycle arrest in human SW620 cells assessed as accumulation at S phase after 48 hrs at 5 uM; type: functional; summary of the method: as §1
SW-620 [13] = assay: Cell cycle arrest in human SW620 cells assessed as accumulation at Sub G1 phase after 48 hrs at 5 uM; type: functional; summary of the method: as §1
MCF7 = assay: Antitumor activity against human MCF7 cells after 72 hrs by MTT assay; type: functional, cell-based; settings: MCF7, 72 h; summary of the method: as §2
MIA PaCa-2 = assay: Antitumor activity against human MiaPaCa2 cells after 72 hrs by MTT assay; type: functional, cell-based; settings: MIA PaCa-2, 72 h; summary of the method: as §2
[14] = Antiproliferative activity against human […] fibroblast after 72 hrs by MTT assay; type: functional; summary of the method: as §2
HEp-2 = assay: Antitumor activity against human Hep2 cells after 72 hrs by MTT assay; type: functional, cell-based; settings: HEp-2, 72 h; summary of the method: as §2
HeLa [15] = assay: Antitumor activity against human HeLa cells after 72 hrs by MTT assay; type: functional, cell-based; summary of the method: as §2
NCI-H460 = assay: Antitumor activity against human H460 cells after 72 hrs by MTT assay; type: functional, cell-based; settings: NCI-H460, 72 h; summary of the method: as §2
HeLa [16] = assay: Cell cycle arrest in human HeLa cells assessed as accumulation at G2/M phase after 24 hrs at 5 uM; type: functional; summary of the method: as §1
HeLa [17] = assay: Cell cycle arrest in human HeLa cells assessed as accumulation at Sub G1 phase after 72 hrs at 5 uM; type: functional; summary of the method: as §1
HeLa [18] = assay: Cell cycle arrest in human HeLa cells assessed as accumulation at G0/G1 phase after 72 hrs at 5 uM; type: functional; summary of the method: as §1
HeLa [19] = assay: Cell cycle arrest in human HeLa cells assessed as accumulation at S phase after 24 hrs at 5 uM; type: functional; summary of the method: as §1
HeLa [20] = assay: Cell cycle arrest in human HeLa cells assessed as accumulation at S phase after 72 hrs at 5 uM; type: functional; summary of the method: as §1
HeLa [21] = assay: Cell cycle arrest in human HeLa cells assessed as accumulation at G0/G1 phase after 24 hrs at 5 uM; type: functional; summary of the method: as §1
HeLa [22] = assay: Cell cycle arrest in human HeLa cells assessed as accumulation at G2/M phase after 48 hrs at 5 uM; type: functional; summary of the method: as §1
HeLa [23] = assay: Cell cycle arrest in human HeLa cells assessed as accumulation at Sub G1 phase after 48 hrs at 5 uM; type: functional; summary of the method: as §1
HeLa [24] = assay: Cell cycle arrest in human HeLa cells assessed as accumulation at G0/G1 phase after 48 hrs at 5 uM; type: functional; summary of the method: as §1
HeLa [25] = assay: Cell cycle arrest in human HeLa cells assessed as accumulation at Sub G1 phase after 24 hrs at 5 uM; type: functional; summary of the method: as §1
HeLa [26] = assay: Cell cycle arrest in human HeLa cells assessed as accumulation at S phase after 48 hrs at 5 uM; type: functional; summary of the method: as §1
HeLa [27] = assay: Cell cycle arrest in human HeLa cells assessed as accumulation at G2/M phase after 72 hrs at 5 uM; type: functional; summary of the method: as §1

SMILES: N#Cc1ccc2nc(/C=C/c3ccccc3)[nH]c2c1
IC50 (NCI-H460): 3 µM
IC50 (SW-620 [9]): 2.5 µM
IC50 (MCF7): 4 µM
IC50 (MIA PaCa-2): 4 µM
IC50 [14]: 14 µM
IC50 (HeLa [15]): 2 µM

SMILES: Cl.c1ccc2c(c1)ccc1nc3ccc(C4=NCCN4)cc3n12
Activity (HeLa [16]): 26%
Activity (SW-620 [1]): 49%
Activity (SW-620 [2]): 39%
Activity (Homo sapiens): Active
Activity (SW-620 [3]): 25%
Activity (SW-620 [4]): 17%
Activity (HeLa [17]): 3%
Activity (SW-620 [5]): 30%
Activity (SW-620 [6]): 54%
ΔTm (DNA): 4.9 °C
Activity (SW-620 [7]): 12%
Activity (SW-620 [8]): 49%
Activity (HeLa [18]): 28%
IC50 (SW-620 [9]): 0.4 µM
Activity (HeLa [19]): 42%
Activity (SW-620 [10]): 3%
Activity (SW-620 [11]): 13%
Activity (SW-620 [12]): 26%
Activity (SW-620 [13]): 12%
Activity (HeLa [20]): 32%
IC50 (MCF7): 2 µM
Activity (HeLa [21]): 32%
IC50 (MIA PaCa-2): 1 µM
Activity (HeLa [22]): 32%
IC50 [14]: 2 µM
IC50 (HEp-2): 2 µM
Activity (HeLa [23]): 2%
Activity (HeLa [24]): 34%
Activity (HeLa [25]): 2%
Activity (HeLa [26]): 36%
Activity (HeLa [27]): 40%
IC50 (HeLa [15]): 2 µM

SMILES: CC(C)NC(=N)c1ccc2nc(/C=C/c3ccccc3)[nH]c2c1
ΔTm (DNA): 1.1 °C
IC50 (SW-620 [9]): > 100 µM
IC50 (MCF7): 9 µM
IC50 (MIA PaCa-2): > 100 µM
IC50 [14]: > 100 µM
IC50 (HEp-2): ≥ 100 µM
IC50 (HeLa [15]): 11 µM

SMILES: N=C(N)c1ccc2nc(/C=C\c3ccccc3)[nH]c2c1
ΔTm (DNA): -0.5 °C
IC50 (SW-620 [9]): 78 µM
IC50 (MCF7): 36 µM
IC50 (MIA PaCa-2): > 100 µM
IC50 [14]: > 100 µM
IC50 (HEp-2): ≥ 100 µM
IC50 (HeLa [15]): 5.4 µM

SMILES: N#Cc1ccc(/C=C/c2nc3ccccc3[nH]2)cc1
IC50 (NCI-H460): 20 µM
IC50 (SW-620 [9]): 23 µM
IC50 (MCF7): 14 µM
IC50 (MIA PaCa-2): 36 µM
IC50 (HeLa [15]): 19 µM

SMILES: N#Cc1ccc2c(c1)nc1ccc3ccccc3n12
IC50 (NCI-H460): 7 µM
IC50 (SW-620 [9]): 2 µM
IC50 (MCF7): 21 µM
IC50 (MIA PaCa-2): 7 µM
IC50 [14]: 5 µM
IC50 (HeLa [15]): 4 µM

The next lines start with results.

Activity (Homo sapiens): Active
ΔTm (DNA): 1 °C
IC50 (SW-620 [9]): 45 µM
IC50 (MCF7): 17 µM
IC50 (MIA PaCa-2): 25 µM
IC50 (HeLa [15]): 35 µM
SMILES: C(=C/c1nc2ccc(C3=NCCN3)cc2[nH]1)/c1ccccc1.Cl
Activity (SW-620 [1]): 15%
Activity (SW-620 [2]): 45%
Activity (SW-620 [3]): 46%
Activity (SW-620 [4]): 30%
Activity (SW-620 [5]): 49%
Activity (SW-620 [6]): 21%
Activity (SW-620 [7]): 36%
Activity (SW-620 [8]): 19%
Activity (SW-620 [10]): 0.5%
Activity (SW-620 [11]): 0.8%
Activity (SW-620 [12]): 39%
Activity (SW-620 [13]): 1%
IC50 [14]: 99 µM
IC50 (HEp-2): 27 µM

ΔTm (DNA): 1.3 °C
IC50 (SW-620 [9]): 22 µM
IC50 (MCF7): 25 µM
IC50 (MIA PaCa-2): 47 µM
IC50 (HeLa [15]): 13 µM
SMILES: N=C(NN1CCOCC1)c1ccc2nc(/C=C\c3ccccc3)[nH]c2c1
IC50 [14]: 22 µM
IC50 (HEp-2): 61 µM

IC50 (NCI-H460): 13 µM
IC50 (SW-620 [9]): 8 µM
IC50 (MCF7): 18 µM
IC50 (MIA PaCa-2): 15 µM
IC50 (HeLa [15]): 0.05 µM
SMILES: N#Cc1ccc2nc3ccc4ccccc4n3c2c1
IC50 [14]: 14 µM

ΔTm (DNA): 3.7 °C
IC50 (SW-620 [9]): 3 µM
IC50 (MCF7): 4 µM
IC50 (MIA PaCa-2): 3 µM
IC50 (HeLa [15]): 4 µM
SMILES: CC(C)NC(=N)c1ccc2nc3ccc4ccccc4n3c2c1
IC50 [14]: 10 µM
IC50 (HEp-2): 4 µM

ΔTm (DNA): 0.7 °C
IC50 (SW-620 [9]): 15 µM
IC50 (MCF7): 29 µM
IC50 (MIA PaCa-2): > 100 µM
IC50 (HeLa [15]): 2 µM
SMILES: N=C(N)c1ccc2nc(/C=C/c3ccccc3)[nH]c2c1
IC50 [14]: > 100 µM
IC50 (HEp-2): 11 µM

ΔTm (DNA): 3.2 °C
IC50 (SW-620 [9]): 1.9 µM
IC50 (MCF7): 6.7 µM
IC50 (MIA PaCa-2): 10 µM
IC50 (HeLa [15]): 7 µM
SMILES: N=C(NN1CCOCC1)c1ccc2ccc3nc4ccccc4n3c2c1
IC50 [14]: 17.7 µM
IC50 (HEp-2): 4.7 µM

ΔTm (DNA): 3.2 °C
IC50 (SW-620 [9]): 2 µM
IC50 (MCF7): 4 µM
IC50 (MIA PaCa-2): 2 µM
IC50 (HeLa [15]): 3 µM
SMILES: Cl.N=C(NN1CCOCC1)c1ccc2nc3ccc4ccccc4n3c2c1
Activity (HeLa [16]): 34%
Activity (HeLa [17]): 2%
Activity (HeLa [18]): 25%
Activity (HeLa [19]): 30%
Activity (HeLa [20]): 39%
Activity (HeLa [21]): 36%
Activity (HeLa [22]): 27%
IC50 [14]: 4 µM
IC50 (HEp-2): 2 µM
Activity (HeLa [23]): 2%
Activity (HeLa [24]): 36%
Activity (HeLa [25]): 3%
Activity (HeLa [26]): 37%
Activity (HeLa [27]): 35%
